In ChEMBL document CHEMBL5036316, “Re-emerging Aspartic Protease Targets: Examining Cryptococcus neoformans Major Aspartyl Peptidase 1 as a Target for Antifungal Drug Discovery” (J Med Chem, 2021):
Calls of active or inactive are those of the source. The rule behind the calls is not given here.

What was measured:
[1] = Binding affinity to recombinant Cryptococcus neoformans var. grubii H99 major aspartyl peptidase 1 assessed as inhibition constant
Cryptococcus neoformans [2] = test: Antifungal activity against Cryptococcus neoformans var. grubii H99 expressing major aspartyl peptidase 1 assessed as growth inhibition measured after 48 hrs; format: functional, organism-based; conditions: dose 0.1-50 µM
Outline: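 C. neoformans H99 grown in YNB with 2% glucose; overnight cultures diluted to OD600 0.1 with 0.1, 1.0, 10 or 50 μM compound or 0.5% DMSO vehicle. Incubated at 30 °C on a tube rotator; terminal saturation density read as OD600 after 48 h. Triplicate cultures, mean ± standard deviation.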

Cathepsin E = biological target: T1, Cathepsin E (Homo sapiens, UniProt P14091); test: Inhibition of human cathepsin E assessed as inhibition constant using ACC-GKPILFFRILK-(DNP)-(dR)-NH2 as substrate by spectrophotometric analysis
T1 sequence (P14091 whole entry): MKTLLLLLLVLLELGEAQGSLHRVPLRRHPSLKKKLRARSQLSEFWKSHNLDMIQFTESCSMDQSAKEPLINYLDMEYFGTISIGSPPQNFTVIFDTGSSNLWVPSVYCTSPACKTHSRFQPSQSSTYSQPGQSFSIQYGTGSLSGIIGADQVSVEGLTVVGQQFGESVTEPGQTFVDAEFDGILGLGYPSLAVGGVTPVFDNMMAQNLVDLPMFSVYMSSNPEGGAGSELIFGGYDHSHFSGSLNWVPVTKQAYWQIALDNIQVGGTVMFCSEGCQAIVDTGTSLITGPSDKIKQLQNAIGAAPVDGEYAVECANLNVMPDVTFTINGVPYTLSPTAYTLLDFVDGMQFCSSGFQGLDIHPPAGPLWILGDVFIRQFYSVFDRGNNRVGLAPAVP

Cryptococcus neoformans [3] = test: Antifungal activity against may1delta Cryptococcus neoformans var. grubii H99 assessed as reduction of density in stationary phase at 50 uM measured upto 48 hrs; format: functional, organism-based; conditions: time hrs <=48
Outline: (§1)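 Logarithmically growing may1Δ (and H99) yeast pelleted and resuspended to OD600 0.1 in unbuffered YNB or YNB with 50 mM MES pH 6.5. Treated with 50 μM compound or 0.5% DMSO vehicle at 30 °C on a tube rotator. OD600 read every 2 h for 12 h, then at 24 and 48 h. Triplicate cultures, mean ± standard deviation.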

CCRF-CEM = test: Cytotoxicity against human CCRF-CEM cells assessed as cell viability by celltiter-glo luminescent cell viability assay; format: cell-based
HL-60 = test: Cytotoxicity against human HL-60 cells assessed as cell viability by celltiter-glo luminescent cell viability assay; format: functional
Cryptococcus neoformans [4] = test: Antifungal activity against may1delta Cryptococcus neoformans var. grubii H99 assessed as reduction of density in logarithmic phase at 50 uM measured upto 48 hrs; format: functional, organism-based; conditions: time hrs <=48; outline: as §1
Cathepsin D = Cathepsin D (Homo sapiens, UniProt P07339); test: Inhibition of human cathepsin D assessed as inhibition constant using ACC-GKPILFFRILK-(DNP)-(dR)-NH2 as substrate by spectrophotometric analysis
Chain of Cathepsin D (P07339 65-162 limits assumed): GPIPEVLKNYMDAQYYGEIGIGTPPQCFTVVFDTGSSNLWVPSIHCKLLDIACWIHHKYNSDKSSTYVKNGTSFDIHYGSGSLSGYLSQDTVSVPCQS
Chain of Cathepsin D (P07339 169-412 limits assumed): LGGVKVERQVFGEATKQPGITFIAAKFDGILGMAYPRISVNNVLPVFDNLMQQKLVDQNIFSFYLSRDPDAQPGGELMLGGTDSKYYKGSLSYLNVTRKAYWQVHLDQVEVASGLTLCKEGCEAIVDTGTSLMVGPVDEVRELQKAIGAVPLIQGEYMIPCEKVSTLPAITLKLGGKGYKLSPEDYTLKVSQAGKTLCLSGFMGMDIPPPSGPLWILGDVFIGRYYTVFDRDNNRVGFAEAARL

[5] = biological target: Human immunodeficiency virus type 1 protease (Human immunodeficiency virus 1, UniProt Q72874); test: Inhibition of wild type HIV-1 protease assessed as initial inhibition constant by spectrophotometric analysis
HepG2 = test: Cytotoxicity against human HepG2 cells assessed as cell viability by celltiter-glo luminescent cell viability assay; format: functional
MCF7 = test: Cytotoxicity against human MCF7 cells assessed as cell viability by celltiter-glo luminescent cell viability assay; format: functional
HeLa = test: Cytotoxicity against human HeLa cells assessed as cell viability by celltiter-glo luminescent cell viability assay; format: functional
[6] = Inhibition of porcine pepsin assessed as inhibition constant using BSA-bromophenol blue as substrate by spectrophotometric analysis; design: species or system Sus scrofa
Renin = biological target: T2, Renin (Homo sapiens, UniProt P00797); test: Inhibition of human renin assessed as inhibition constant using H-R-E(EDANS)-1HPFHLVIHT-K(DABCYL)-R-OH as susbtrate by spectrophotometric analysis
T2 sequence (P00797 whole entry): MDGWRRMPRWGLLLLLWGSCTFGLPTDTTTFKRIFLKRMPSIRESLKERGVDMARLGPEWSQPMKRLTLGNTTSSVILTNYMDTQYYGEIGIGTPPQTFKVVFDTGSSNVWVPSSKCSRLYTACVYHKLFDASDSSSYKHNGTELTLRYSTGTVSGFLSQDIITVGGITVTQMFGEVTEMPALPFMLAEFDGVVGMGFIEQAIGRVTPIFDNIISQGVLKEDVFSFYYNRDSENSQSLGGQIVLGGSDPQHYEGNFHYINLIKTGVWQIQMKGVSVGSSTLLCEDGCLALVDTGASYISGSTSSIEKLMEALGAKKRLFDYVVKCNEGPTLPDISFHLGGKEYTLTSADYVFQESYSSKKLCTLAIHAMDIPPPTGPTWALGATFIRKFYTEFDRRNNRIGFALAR

Row | SMILES | Ki [1] [nM] | further results
1 | CSCC[C@H](NC(=O)[C@H](CCC(N)=O)NC(=O)C[C@H](O)[C@H](Cc1ccccc1)NC(=O)OCc1ccccc1)C(N)=O | 290 | 
2 | CC[C@H](C)[C@H](NC(=O)[C@H](CCC(N)=O)NC(=O)C[C@H](O)[C@H](Cc1ccccc1)NC(=O)OCc1ccccc1)C(N)=O | 240 | 
3 | CCCC[C@H](NC(=O)[C@H](CCC(=O)O)NC(=O)C[C@H](O)[C@H](Cc1ccccc1)NC(=O)OCc1ccccc1)C(N)=O | 180 | Activity (Cryptococcus neoformans [2]): Dose-Dependent Effect
4 | CCC[C@H](NC(=O)[C@H](CCC(=O)O)NC(=O)C[C@H](O)[C@H](Cc1ccccc1)NC(=O)OCc1ccccc1)C(N)=O | 410 | 
5 | NC(=O)CC[C@H](NC(=O)C[C@H](O)[C@H](Cc1ccccc1)NC(=O)OCc1ccccc1)C(=O)N[C@@H](CCc1ccccc1)C(N)=O | 64 | 
6 | NC(=O)[C@H](Cc1ccccc1)NC(=O)[C@H](CCC(=O)O)NC(=O)C[C@H](O)[C@H](Cc1ccccc1)NC(=O)OCc1ccccc1 | 390 | 
7 | CC(C)[C@H](NC(=O)[C@H](CCC(N)=O)NC(=O)C[C@H](O)[C@H](Cc1ccccc1)NC(=O)OCc1ccccc1)C(N)=O | 120 | 
8 | NC(=O)CC[C@H](NC(=O)C[C@H](O)[C@H](Cc1ccccc1)NC(=O)OCc1ccccc1)C(=O)N[C@@H](CC1CCCCC1)C(N)=O | 400 | 
9 | CCC[C@H](NC(=O)[C@H](CCC(N)=O)NC(=O)C[C@H](O)[C@H](Cc1ccccc1)NC(=O)OCc1ccccc1)C(N)=O | 470 | 
10 | CSCC[C@H](NC(=O)[C@H](CCC(=O)O)NC(=O)C[C@H](O)[C@H](Cc1ccccc1)NC(=O)OCc1ccccc1)C(N)=O | 280 | 
11 | CC[C@H](NC(=O)[C@H](CCC(N)=O)NC(=O)C[C@H](O)[C@H](Cc1ccccc1)NC(=O)OCc1ccccc1)C(N)=O | 1200 | 
12 | CCOP(=O)(COc1ccc(C[C@H](NC(=O)O[C@H]2CO[C@H]3OCC[C@H]32)[C@H](O)CN(CC(C)C)S(=O)(=O)c2ccc(OC)cc2)cc1)OCC | 170 | 
13 | CC(C)C[C@H](NC(=O)[C@H](CCC(=O)O)NC(=O)C[C@H](O)[C@H](Cc1ccccc1)NC(=O)OCc1ccccc1)C(N)=O | 160 | 
14 | CC(C)[C@H](NC(=O)[C@H](CCC(=O)O)NC(=O)C[C@H](O)[C@H](Cc1ccccc1)NC(=O)OCc1ccccc1)C(N)=O | 82 | Activity (Cryptococcus neoformans [2]): Dose-Dependent Effect
15 | CC(C)[C@H](NC(=O)[C@H](Cc1ccccc1)C[C@H](O)[C@H](Cc1ccccc1)NC(=O)OC(C)(C)C)C(=O)N[C@@H](Cc1ccccc1)C(=O)N1CCOCC1 | 13 | 
16 | Cc1nc(COc2ccc(C[C@H](NC(=O)O[C@H]3CO[C@H]4OCC[C@H]43)[C@H](O)CN(CC(C)C)S(=O)(=O)c3ccc4c(c3)OCO4)cc2)cs1 [BRECANAVIR] | 350 | 
17 | NC(=O)[C@@H](NC(=O)[C@H](CCC(=O)O)NC(=O)C[C@H](O)[C@H](Cc1ccccc1)NC(=O)OCc1ccccc1)c1ccccc1 | 210 | 
18 | NC(=O)[C@H](CCc1ccccc1)NC(=O)[C@H](CCC(=O)O)NC(=O)C[C@H](O)[C@H](Cc1ccccc1)NC(=O)OCc1ccccc1 | 12 | Ki (Cathepsin E): 440 nM; Activity (Cryptococcus neoformans [2]): Dose-Dependent Effect; Activity (Cryptococcus neoformans [3]): inactive; CC50 (CCRF-CEM): > 80 µM; CC50 (HL-60): > 80 µM; Activity (Cryptococcus neoformans [4]): inactive; Ki (Cathepsin D): 620 nM; Ki [5]: 0.032 nM; CC50 (HepG2): > 80 µM; CC50 (MCF7): > 80 µM; CC50 (HeLa): > 80 µM; Ki [6]: 1600 nM; Ki (Renin): 19 µM
19 | CC[C@H](C)[C@H](NC(=O)[C@H](CCC(=O)O)NC(=O)C[C@H](O)[C@H](Cc1ccccc1)NC(=O)OCc1ccccc1)C(N)=O | 410 | 
20 | NC(=O)[C@H](CC1CCCCC1)NC(=O)[C@H](CCC(=O)O)NC(=O)C[C@H](O)[C@H](Cc1ccccc1)NC(=O)OCc1ccccc1 | 160 | 
21 | CC[C@H](NC(=O)[C@H](CCC(=O)O)NC(=O)C[C@H](O)[C@H](Cc1ccccc1)NC(=O)OCc1ccccc1)C(N)=O | 760 | 
22 | NC(=O)CC[C@H](NC(=O)C[C@H](O)[C@H](Cc1ccccc1)NC(=O)OCc1ccccc1)C(=O)N[C@@H](Cc1ccccc1)C(N)=O | 320 | 
23 | C[C@@H](O)[C@H](NC(=O)[C@H](CCC(=O)O)NC(=O)C[C@H](O)[C@H](Cc1ccccc1)NC(=O)OCc1ccccc1)C(N)=O | 250 | 
24 | CCCC[C@H](NC(=O)[C@H](CCC(N)=O)NC(=O)C[C@H](O)[C@H](Cc1ccccc1)NC(=O)OCc1ccccc1)C(N)=O | 170 | 
25 | C[C@@H](O)[C@H](NC(=O)[C@H](CCC(N)=O)NC(=O)C[C@H](O)[C@H](Cc1ccccc1)NC(=O)OCc1ccccc1)C(N)=O | 1300 | 
26 | NC(=O)CC[C@H](NC(=O)C[C@H](O)[C@H](Cc1ccccc1)NC(=O)OCc1ccccc1)C(=O)N[C@H](C(N)=O)c1ccccc1 | 360 | 
27 | CC(C)CN(C[C@@H](O)[C@H](Cc1ccccc1)NC(=O)O[C@H]1CCOC1)S(=O)(=O)c1ccc(N)cc1 | 750 | 
28 | NC(=O)[C@H](Cc1c[nH]c2ccccc12)NC(=O)[C@H](CCC(=O)O)NC(=O)C[C@H](O)[C@H](Cc1ccccc1)NC(=O)OCc1ccccc1 | 340 | 
